Source: PubChem BioAssay
Records with an inconclusive call do not appear. The source made the active and inactive calls.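 The calls were made as follows, unless noted: active = RAM network inhibition above 8.4% in each of two replicates, 3 SD over the compound average; inconclusive = above 8.4% inhibition in only one replicate; inactive = 8.4% inhibition or less in each replicate.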

Experiments:
[1] = S. cerevisiae growth inhibition in permissive medium (OD615), pilot counter-assay for S. cerevisiae lifespan shortening project, permissive growth control (AID 705;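 active = growth inhibition above 25% in both replicates, a cutoff set 3 SD above the mean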); details: OD615, 24 h, at 10 µM, stronger effect = higher value
In short: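 System: Engineered DeaD yeast | Buffer or medium: SC raffinose/galactose permissive medium | Doses: 10 µM single dose, 0.25% DMSO | Times: 24 h exposure, 30 °C | Measured by: OD615 turbidity read | Read-out: Yeast growth inhibition indicated by reduced 24 h OD615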

[2] = S. cerevisiae growth inhibition in restrictive medium, OD615, pilot screen, restrictive growth control, yeast lifespan reduction project (AID 706;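 active = growth inhibition above a set limit, 3 SD over mean compound inhibition, in both replicates, cut at about 43% in these data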;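 also: modified DeaD lifespan yeast strain shifted to restrictive glucose medium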); details: OD615, 48 h, at 10 µM, stronger effect = higher value
In short: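 Assay system: engineered S. cerevisiae DeaD strain; Buffer or medium: CSMM-D glucose medium; Dosing: 10 µM compound, 0.25% DMSO; Times: cell pre-growth 4 h, compound exposure 48 h, 30 °C; Detection: absorbance (optical density) measured at 615 nm.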

[3] = doxorubicin toxicity protection in MRP-1 cells – H69AR cells, CellTiter-Glo, duplicate, MRP-1 activator project, pilot screen (AID 807;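 active = viability increase at or above a cutoff of the median across tested compounds plus 3 SD, cut at about 8.5% in these data, passing the limit was not always enough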;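 also: compound pretreatment 18-22 h then 72 h combined with doxorubicin; 0% = doxorubicin alone and 100% = vehicle without doxorubicin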); details: H69AR viability with doxorubicin, CellTiter-Glo luminescence; at 10 µM; stronger effect = higher value
[4] = viability of HCT116 without oncogenic beta-catenin – human colon tumor cells, pilot screen (AID 823;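 active = cell viability at or below a set limit in both duplicate runs, the limit being the all-compound median minus 4 SD, cut at about 23% in these data, passing the limit was not always enough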;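 also: 0% = wells killed by 20 µM Hyamine and 100% = untreated DMSO cell wells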); details: HCT116 beta-catenin knockout viability, CellTiter-Glo, 60 h; at 10 µM; stronger effect = lower value
[5] = viability of PTEN-null HCT116 cells – cell-based, HCT116 clonal line, CellTiter-Glo, pilot screen (AID 824;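 active = viability at or below 27.92% in each of two runs, the all-compound median minus 4 SD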;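 also: 0% = 20 µM Hyamine control and 100% = vehicle cell control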); details: HCT116 PTEN-deleted viability, 60 h, at 10 µM, stronger effect = lower value
[6] = RAM pathway blockade in budding yeast – dse1pr::URA3 reporter, 5-FOA selection, pilot screen (AID 869;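 active = inhibition over a set limit, the all-compound mean plus 3 SD, in both replicate runs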;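 also: 0% = DMSO wells with no growth and 100% = 10 µM 1-NA-PP1 with full growth; RAM network block rescues cells from 5-FOA so hits raise OD615 growth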); details: S. cerevisiae dse1pr::URA3 5-FOA growth, OD615, 2 d; at 10 µM; stronger effect = higher value; strain carries analog-sensitive mutant Cbk1 kinase
[7] = RAM signaling pathway blockade in yeast – S. cerevisiae, Pdr1DBD-CYC8 efflux-inhibited sensitized strain, primary screen (AID 1298);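 also: 0% = DMSO untreated cells without growth and 100% = 10 µM 1-NA-PP1 full growth; higher means more yeast growth rescued from 5-FOA killing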; details: S. cerevisiae cbk1-as DSE1-URA3 strain, 5-FOA growth OD615, 2 d; at 50 µM; stronger effect = higher value

CCCS(=O)(=O)NCc1cn2c(C)csc2n1
inactive: growth inhibition [1] -0.385% | growth inhibition [2] 17.2% | viability increase [3] -2.28% | viability [4] 102% | viability [5] 92.6% | inhibition [6] 2.58% | RAM network inhibition [7] 5.52%

CCCNc1nc2c(c(=O)[nH]c(=O)n2C)n1CCc1ccccc1
inactive: growth inhibition [1] -3.82% | growth inhibition [2] 0.97% | viability increase [3] -1.3% | viability [4] 112% | viability [5] 103% | inhibition [6] 1.56% | RAM network inhibition [7] 5.88%

Cc1ccccc1CSc1nnc(-c2ccco2)n1Cc1ccco1
inactive: growth inhibition [1] 5.54% | growth inhibition [2] 10.2% | viability increase [3] -4.14% | viability [4] 82.6% | viability [5] 82.4% | inhibition [6] 0.145% | RAM network inhibition [7] 0.99%

Cc1nc(S(=O)(=O)c2ccc(Cl)cc2)c(NCc2ccccc2)o1
inactive: growth inhibition [1] -6.92% | growth inhibition [2] -2.45% | viability increase [3] -0.96% | viability [4] 94.5% | viability [5] 95.5% | inhibition [6] 2.39% | RAM network inhibition [7] 4.59%

CCCCCn1c(CNC(=O)c2cccs2)nc2ccccc21
inactive: growth inhibition [1] -5.02% | growth inhibition [2] 3.4% | viability increase [3] -2.58% | viability [4] 90.8% | viability [5] 94% | inhibition [6] 0.42% | RAM network inhibition [7] 3.16%

CCOC(=O)Cc1csc(NC(NC(=O)CC)(C(F)(F)F)C(F)(F)F)n1
inactive: growth inhibition [1] 0.765% | growth inhibition [2] -2.19% | viability increase [3] -0.75% | viability [4] 99.6% | viability [5] 96.7% | inhibition [6] 3.13% | RAM network inhibition [7] 6.43%

Cn1cccc1Cc1nnc(SCC(=O)NC2CCCCC2)n1CCc1ccccc1
inactive: growth inhibition [1] 9.32% | growth inhibition [2] 23.6% | viability increase [3] -2.17% | viability [4] 79.6% | viability [5] 81.5% | inhibition [6] 1.58% | RAM network inhibition [7] 8.9%

Cc1cc(SCC(=O)OCC(=O)N2CCN(C(=O)c3ccco3)CC2)c(C)cc1Br
inactive: growth inhibition [1] -2.27% | growth inhibition [2] 4.81% | viability increase [3] -2.19% | viability [4] 91.4% | viability [5] 98.2% | inhibition [6] 0.31% | RAM network inhibition [7] 0.4%

O=C(NCN1CCc2ccccc2C1)c1cnccn1
inactive: growth inhibition [1] -18.3% | growth inhibition [2] -15.1% | viability increase [3] -3.49% | viability [4] 96.3% | viability [5] 96.6% | inhibition [6] 3.92% | RAM network inhibition [7] 5.24%

CCOc1ccc(N(CC(=O)Nc2ccc(OC)cc2)S(=O)(=O)c2c(C)noc2C)cc1
inactive: growth inhibition [1] -8.01% | growth inhibition [2] -2.61% | viability increase [3] -3.3% | viability [4] 83.5% | viability [5] 73.9% | inhibition [6] 3.53% | RAM network inhibition [7] 4.12%

Cn1c(Cn2c(=O)sc3ccccc32)nnc1SCC(=O)NCc1ccc2c(c1)OCO2
inactive: growth inhibition [1] -5.55% | growth inhibition [2] -2.44% | viability increase [3] 0.11% | viability [4] 103% | viability [5] 101% | inhibition [6] 1.07% | RAM network inhibition [7] 4.41%

CCCc1nc(SCc2ccccn2)c2c(=O)n(C)c(=O)n(C)c2n1
inactive: growth inhibition [1] -3.14% | growth inhibition [2] -0.14% | viability increase [3] 1.81% | viability [4] 83.4% | viability [5] 85.4% | inhibition [6] 1.61% | RAM network inhibition [7] 5.45%

O=C1CC(c2ccccc2)CN1C(=O)c1ccccc1 (stereo unspecified)
inactive: growth inhibition [1] 2.52% | growth inhibition [2] -1.8% | viability increase [3] 1.53% | viability [4] 104% | viability [5] 98.6% | inhibition [6] 2.67% | RAM network inhibition [7] 6.11%

O/N=C(/Cc1ccccn1)c1ccccc1
inactive: growth inhibition [1] -1.64% | growth inhibition [2] 7.06% | viability increase [3] -1.19% | viability [4] 101% | viability [5] 101% | inhibition [6] 1.97% | RAM network inhibition [7] 0.22%

CC(c1ccccc1)N1CC(C(=O)N2CCN(c3ccccc3)CC2)CC1=O (stereo unspecified)
inactive: growth inhibition [1] 0.43% | growth inhibition [2] 1.48% | viability increase [3] -1.1% | viability [4] 104% | viability [5] 101% | inhibition [6] 0.54% | RAM network inhibition [7] 4.4%

O=C(C1CCN(S(=O)(=O)c2cccc3cccnc23)CC1)N1CCN(c2ccccc2)CC1
inactive: growth inhibition [1] 1.1% | growth inhibition [2] 16.9% | viability increase [3] -3.27% | viability [4] 87.7% | viability [5] 83.8% | inhibition [6] 1.76% | RAM network inhibition [7] 6.12%

O=C(Nc1ccccc1O)c1ccccc1O
inactive: growth inhibition [1] -9.29% | growth inhibition [2] 2.25% | viability increase [3] -3.07% | viability [4] 75.1% | viability [5] 63.3% | inhibition [6] -0.42% | RAM network inhibition [7] -1.84%

CCc1ccc(C2CC(=O)N3CN(c4ccccc4)CSC3=C2C#N)cc1 (stereo unspecified)
inactive: growth inhibition [1] 3.98% | growth inhibition [2] 21.7% | viability increase [3] -3.73% | viability [4] 101% | viability [5] 90.6% | inhibition [6] 1.68% | RAM network inhibition [7] -0.78%

c1ccc(C(Cc2nc(-c3cccnc3)no2)c2ccccc2)cc1
inactive: growth inhibition [1] -8.42% | growth inhibition [2] -4.57% | viability increase [3] 0.35% | viability [4] 90.8% | viability [5] 88.2% | inhibition [6] 1.46% | RAM network inhibition [7] 7.55%

COc1ccc(C(=O)/C(C)=N/O)cc1OC
inactive: growth inhibition [1] -15.6% | growth inhibition [2] -1.75% | viability increase [3] -0.59% | viability [4] 90.5% | viability [5] 88.6% | inhibition [6] 1.42% | RAM network inhibition [7] 2.98%

CCO/C(C)=C1\C(=O)N(CC)c2ccccc21
inactive: growth inhibition [1] -9.62% | growth inhibition [2] -5.21% | viability increase [3] -1.57% | viability [4] 96.7% | viability [5] 97.2% | inhibition [6] -0.745% | RAM network inhibition [7] 2.08%

O=C(NCCCc1ccccc1)c1ccncc1
inactive: growth inhibition [1] 1.08% | growth inhibition [2] 0.81% | viability increase [3] -0.23% | viability [4] 98.4% | viability [5] 99.4% | inhibition [6] 0.45% | RAM network inhibition [7] 6.46%

CCCN(CCC)S(=O)(=O)c1ccc(C(=O)N2CCC(=O)c3ccccc32)cc1
inactive: growth inhibition [1] -0.75% | growth inhibition [2] 1.45% | viability increase [3] -5.63% | viability [4] 81.2% | viability [5] 89.7% | inhibition [6] 2.23% | RAM network inhibition [7] 0.93%

CCn1c(CNC(=O)C23CC4CC(CC(C4)C2)C3)nnc1SCC(=O)Nc1nnc(C)s1
inactive: growth inhibition [1] 2.36% | growth inhibition [2] 24.3% | viability increase [3] 0.62% | viability [4] 96.7% | viability [5] 96.9% | inhibition [6] 2.5% | RAM network inhibition [7] 2.71%

c1ccc(Cc2nnc3sc(-c4ccc5c(c4)OCCO5)nn23)cc1
active: growth inhibition [2] 55.8%
inactive: growth inhibition [1] 4.51% | viability increase [3] 0.47% | viability [4] 105% | viability [5] 93.5% | inhibition [6] 1.33% | RAM network inhibition [7] 12.8%

COCCOC(=O)c1c(C)oc2ccc(OCC=C(C)C)cc12
inactive: growth inhibition [1] -0.275% | growth inhibition [2] -6.21% | viability increase [3] 3.27% | viability [4] 97.8% | viability [5] 95% | inhibition [6] 0.175% | RAM network inhibition [7] 4.81%

CC1CCCN(Cc2nc3c(c(=O)n(C)c(=O)n3C)n2Cc2cccc3ccccc23)C1 (stereo unspecified)
inactive: growth inhibition [1] -4.69% | growth inhibition [2] -2.08% | viability increase [3] -3.36% | viability [4] 73.2% | viability [5] 80% | inhibition [6] 1.08% | RAM network inhibition [7] 0.76%

O=C(C1CCCCC1)N1CCN(c2ncccn2)CC1
inactive: growth inhibition [1] -3.77% | growth inhibition [2] -0.05% | viability increase [3] 0.21% | viability [4] 101% | viability [5] 102% | inhibition [6] 1.31% | RAM network inhibition [7] 2.41%

Cn1c(=O)oc2cc(S(=O)(=O)NCc3ccco3)ccc21
inactive: growth inhibition [1] 2.12% | growth inhibition [2] 5.31% | viability increase [3] -4.38% | viability [4] 101% | viability [5] 93.8% | inhibition [6] 1.41% | RAM network inhibition [7] 3.2%

CC1CCCCN1Cc1nc2c(c(=O)n(C)c(=O)n2C)n1Cc1c(F)cccc1Cl (stereo unspecified)
inactive: growth inhibition [1] 1.95% | growth inhibition [2] -6.45% | viability increase [3] -3.05% | viability [4] 78.6% | viability [5] 79.2% | inhibition [6] 1.46% | RAM network inhibition [7] 0.66%

COCCN(CCOC)Cc1c(O)ccc2c3c(c(=O)oc12)CCC3
inactive: growth inhibition [1] -1.66% | growth inhibition [2] 7.01% | viability increase [3] -1.42% | viability [4] 99.9% | viability [5] 102% | inhibition [6] -0.65% | RAM network inhibition [7] -0.97%

COc1ccc(CNC(=O)c2cc3c(C)nc4ccccc4c3o2)c(OC)c1
inactive: growth inhibition [1] -10.6% | growth inhibition [2] -12.2% | viability increase [3] -0.17% | viability [4] 74% | viability [5] 75.2% | inhibition [6] 1.66% | RAM network inhibition [7] 6.46%

COc1ccc(OC)c2sc(NC(=O)C3=COCCO3)nc12
inactive: growth inhibition [1] -14.8% | growth inhibition [2] 0.525% | viability increase [3] -2.76% | viability [4] 93% | viability [5] 90.9% | inhibition [6] 0.98% | RAM network inhibition [7] 3.16%
